Results on four compounds are retold here after ChEMBL document CHEMBL1221405, “Chlorinated iridoid glucosides from Veronica longifolia and their antioxidant activity” (J Nat Prod, 2010).

≈ marks a conversion by molar mass, not a printed value.

Common to all, as to format: functional
Experiment [1] concerns Radical scavenging activity. The experiment can be described thus: Antioxidant activity assessed as DPPH radical scavenging activity after 30 mins. In outline:
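Compounds in MeOH at various concentrations were added to DPPH in MeOH (80 µg/mL). After 30 min, remaining DPPH was read by absorbance at 520 nm. Scavenging was calculated against a blank (100%) holding only DPPH and solvent.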
(Loss of DPPH colour is used to gauge radical scavenging.)

Experiment [2] can be described thus: Antioxidant activity assessed as superoxide radical scavenging activity by NBT method. In outline:
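Alkaline DMSO method (modified Kunchandy and Rao). Samples in DMSO were mixed with NBT (1 mg/mL in DMSO). Alkaline DMSO (DMSO with 5 mM NaOH in water) was added to give the final mixture. Absorbance was read at 560 nm.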

Experiment [3] in a line: Antioxidant activity assessed as nitric oxide scavenging activity after 150 mins by Griess assay. In outline:
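Serially diluted samples were mixed with an equal volume of 10 mM sodium nitroprusside in PBS and incubated under light at room temperature for 150 min. After 10 min, nitrite chromophore absorbance was read at 577 nm.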
On the technique in general: Griess reagent forms a coloured azo dye with nitrite.

As for `O=C1O[C@H]([C@@H](O)CO)C(O)=C1O` [ASCORBIC ACID], the IC50 in experiment [1] was < 10 µg/mL; in experiment [2], 13 µg/mL (≈ 73.8 µM); in experiment [3], > 1000 µg/mL.

For the compound `O=c1c(O)c(-c2ccc(O)c(O)c2)oc2cc(O)cc(O)c12` [QUERCETIN], the IC50 was < 10 µg/mL in experiment [1], 68 µg/mL (≈ 225 µM) in experiment [2] and 96 µg/mL (≈ 318 µM) in experiment [3].

For `O=C(/C=C/c1ccc(O)c(O)c1)O[C@H]1[C@@H]2C=CO[C@@H](O[C@H]3O[C@@H](CO)[C@H](O)[C@@H](O)[C@@H]3O)[C@@H]2[C@](O)(CO)[C@@H]1Cl` [LONGIFOLIOSIDE B], the IC50 in experiment [1] was found to be 19 µg/mL (≈ 33.9 µM); in experiment [2], 199 µg/mL (≈ 355 µM); in experiment [3] it was 285 µg/mL (≈ 508 µM).

Take `O=C(O[C@H]1[C@@H]2C=CO[C@@H](O[C@H]3O[C@@H](CO)[C@H](O)[C@@H](O)[C@@H]3O)[C@@H]2[C@](O)(CO)[C@@H]1Cl)c1ccc(O)c(O)c1` [LONGIFOLIOSIDES A]: the figures for the IC50 in experiment [1], in experiment [2] and in experiment [3] were 27 µg/mL (≈ 50.5 µM), 92 µg/mL (≈ 172 µM) and 149 µg/mL (≈ 279 µM), respectively.

Usually IC50 stands for the concentration that inhibits the measured activity by half.
